Published values collected from several papers.
Lines come from different studies, so protocols differ.

SMILES | assay | system | setting | quantity | result
CC(C)n1c(C2CCNCC2)nc2c([N+](=O)[O-])c(Br)c(Br)cc21 | – | human, urine | oral, 50 mg, single dose | renal clearance | 14.5 mL/min
CNS(=O)(=O)c1ccc(Nc2ncc(C(F)(F)F)c([C@H]3CC[C@@](C)(O)CC3)n2)c(C)c1 | metabolic stability | human, liver microsomes | 1 µM | scaled CLint | < 14 mL/min/kg
CC1(C)NC(=O)N(c2ccc(F)c(Br)c2)C1=O | HPLC | – | pH 7.4 | chromatographic logD | 2.4
NCCOCC(=O)N1CCC[C@H](C(=O)NCc2nc(-c3ccc(C(F)(F)F)cc3)cs2)C1 | metabolic stability | male Sprague-Dawley rat, liver microsomes | 0.5 µM | microsomal CLint | < 3 µL/min/mg
C[C@]1(O)CCCN(c2nc(Nc3ccc(S(=O)(=O)N[C@H]4CC[C@H](CN5CCN(c6ccc(C7CCC(=O)NC7=O)cc6F)CC5)CC4)cc3F)ncc2C(F)(F)F)C1 (stereo partly shown) | metabolic stability | human, liver microsomes | 1 µM | scaled CLint | < 14 mL/min/kg
CC1(C)NC(=O)N(c2ccc(F)c(F)c2)C1=O | HPLC | – | pH 7.4 | chromatographic logD | 1.8
C[C@H]1[C@@H](C(=O)NCc2nc(-c3ccc(C#N)cc3)cs2)CCCN1C(=O)[C@H]1CCO1 | metabolic stability | male Sprague-Dawley rat, liver microsomes | 0.5 µM | microsomal CLint | 45 µL/min/mg
CC1(C)NC(=O)N(c2ccc(F)c(CC(F)(F)F)c2)C1=O | HPLC | – | pH 7.4 | chromatographic logD | 2.7
OC[C@H]1O[C@@H](c2cc(Cc3ccc(C4CC4)cc3)c(Cl)c3c2CCO3)[C@H](O)[C@@H](O)[C@@H]1O | – | human, plasma | oral, 0.3 mg, single dose, fasted | CL/F | 9410 mL/h
c1cc(-c2ccc3ncnc(Nc4ncco4)c3c2)nc(N2CCOCC2)c1 | shake flask | aqueous buffer | pH 7.4 | logD | 3.1
C[C@H](O)c1ccc(NS(=O)(=O)c2ccc(OCC3CCC3)c(Cl)c2)c2nn(C)cc12 | metabolic stability | human, hepatocytes | 1 µM | hepatocyte CLint | 167 µL/min/10⁶ cells
FC(F)(F)c1cc(Nc2ncnc3ccc(-c4cccc(N5CCOCC5)c4)cc23)ccc1Cl | shake flask | aqueous buffer | pH 7.4 | logD | > 4.1
Cc1cc(S(=O)(=O)NC2CC(N3CCN(CC4CCN(c5ccc(NC6CCC(=O)NC6=O)cc5C)CC4)CC3)C2)ccc1Nc1ncc(C(F)(F)F)c(N2CCC[C@](C)(O)C2)n1 (stereo partly shown) | metabolic stability | human, liver microsomes | 1 µM | scaled CLint | 15 mL/min/kg
Cc1cc(N2C(=O)NC(C)(C)C2=O)cc(C(F)(F)F)n1 | HPLC | – | pH 7.4 | chromatographic logD | 2.2
COc1ccc2c(c1)CN(C(=O)CCN1CCC(Cc3ccccc3)CC1)CC[S@@+]2[O-] | – | male human, plasma | intravenous, 0.6 mg/kg, healthy volunteers | clearance | 175 mL/min
Cc1cc(S(=O)(=O)NC2CC(N3CCN(CC4CCN(c5ccc6c(c5F)n(C)c(=O)n6C5CCC(=O)NC5=O)CC4)CC3)C2)ccc1Nc1ncc(C(F)(F)F)c(N2CCCC(C)(O)C2)n1 (stereo not shown) | metabolic stability | human, liver microsomes | 1 µM | scaled CLint | 22 mL/min/kg

SMILES | assay | system | setting | quantity | result
C[C@@H](Oc1ccc(S(C)(=O)=O)cc1C(=O)N1C[C@@H]2C[C@]2(c2cc(C(F)(F)F)on2)C1)C(F)(F)F | – | human, plasma | oral, 10 mg, single dose, fasted | CL/F | 4970 mL/h
Cc1cc(S(=O)(=O)N[C@]2(C)C[C@H](N3CCN(CC4CCN(c5ccc6c(c5F)n(C)c(=O)n6C5CCC(=O)NC5=O)CC4)CC3)C2)ccc1Nc1ncc(C(F)(F)F)c(N2CCC[C@](C)(O)C2)n1 (stereo partly shown) | metabolic stability | human, liver microsomes | 1 µM | scaled CLint | 251 mL/min/kg
CC1(C(F)(F)F)NC(=O)N(c2ccc(F)c(C(F)(F)F)c2)C1=O (stereo not shown) | HPLC | – | pH 7.4 | chromatographic logD | 3.5
Cc1cc(S(=O)(=O)N[C@H]2C[C@H](CN3CCN(c4ccc(C5CCC(=O)NC5=O)c(Cl)c4)CC3)C2)ccc1Nc1ncc(C(F)(F)F)c(N2CCC[C@](C)(O)C2)n1 (stereo partly shown) | metabolic stability | human, liver microsomes | 1 µM | scaled CLint | 21 mL/min/kg
COCC(=O)N1CCC[C@H](C(=O)NCc2nc(-c3ccccc3)cs2)C1 | metabolic stability | human, hepatocytes | 0.5 µM | scaled CLint | 29 mL/min/kg
CC1(C)NC(=O)N(c2ccc(F)c(S(C)(=O)=O)c2)C1=O | HPLC | – | pH 7.4 | chromatographic logD | 1.2
CN1CCN(c2cccc(-c3ccc4ncnc(Nc5ccc(Cl)c(Cl)c5)c4c3)c2)CC1 | shake flask | aqueous buffer | pH 7.4 | logD | > 4.1
CCONC(=O)N1CCC[C@H](C(=O)N[C@H](C)c2nc(-c3ccc(C#N)cc3)cs2)C1 | metabolic stability | male Sprague-Dawley rat, liver microsomes | 0.5 µM | microsomal CLint | 29 µL/min/mg
CNS(=O)(=O)c1ccc(Nc2ncc(C(F)(F)F)c(N3CCC[C@](C)(O)C3)n2)c(C)c1 | metabolic stability | human, liver microsomes | 1 µM | scaled CLint | 29 mL/min/kg
CCONC(=O)N1CCC[C@H](C(=O)NCc2nc(-c3ccc(C#N)cc3)cs2)C1 | metabolic stability | male Sprague-Dawley rat, liver microsomes | 0.5 µM | scaled CLint | 63 mL/min/kg
O=C1NC(CF)(CF)C(=O)N1c1ccc(F)c(C(F)(F)F)c1 | HPLC | – | pH 7.4 | chromatographic logD | 3
CCOCC(=O)N1CCC[C@H](C(=O)NCc2nc(-c3ccc(C)nc3)cs2)C1 | metabolic stability | male Sprague-Dawley rat, hepatocytes | 0.5 µM | scaled CLint | 27 mL/min/kg
Cc1cc(S(=O)(=O)NC2CC(N3CC[C@@H](OC4CN(c5cccc6c5n(C)c(=O)n6C5CCC(=O)NC5=O)C4)[C@H](F)C3)C2)ccc1Nc1ncc(C(F)(F)F)c(N2CCC[C@](C)(O)C2)n1 (stereo partly shown) | metabolic stability | human, liver microsomes | 1 µM | scaled CLint | 28 mL/min/kg
c1coc(Nc2ncnc3ccc(-c4cncc(N5CCOCC5)n4)cc23)n1 | shake flask | aqueous buffer | pH 7.4 | logD | 3.5
CC(C)(N)COCC(=O)N1CCC[C@H](C(=O)NCc2nc(-c3ccc(C(F)(F)F)cc3)cs2)C1 | metabolic stability | male Sprague-Dawley rat, liver microsomes | 0.5 µM | microsomal CLint | 9.9 µL/min/mg
